Laboratory results: ChEMBL document CHEMBL3400032 (Bioorg Med Chem, 2015)

Columns and labels:
[1] = Drug metabolism in Sprague-Dawley rat liver S9 fraction assessed as compound remaining at 1 uM after 30 mins by HPLC/MS/MS analysis relative to control; type: ADME, subcellular; settings: read-out: Stability
Procedure, shortened: (§1)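 Test compound at 1 µM final, incubated 30 min at 37 °C in serum, or in S9 mix (50 mM potassium phosphate pH 7.4, 3 mM NADPH, 1 mg protein/mL pooled male SD rat or human liver S9). Preincubated 5 min at 37 °C, compound added in acetonitrile–water (1:1), stopped with ice-cold acetonitrile, centrifuged, filtered, parent and carboxylate hydrolysate quantified by HPLC-MS/MS.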

[2] = Drug metabolism in rat serum assessed as compound remaining at 1 uM after 30 mins by HPLC/MS/MS analysis relative to control; type: ADME, cell-free; settings: read-out: Stability; procedure, shortened: as §1
[3] = Drug metabolism in human liver S9 fraction assessed as compound remaining at 1 uM after 30 mins by HPLC/MS/MS analysis relative to control; type: ADME, subcellular; settings: read-out: Stability; procedure, shortened: as §1
[4] = Drug metabolism in human serum assessed as compound remaining at 1 uM after 30 mins by HPLC/MS/MS analysis relative to control; type: ADME, cell-free; settings: read-out: Stability; procedure, shortened: as §1
[5] = Drug metabolism in Sprague-Dawley rat liver S9 fraction assessed as 2-(3-aminopiperidin-1-yl)-3-(2-chlorobenzyl)-5-methyl-4-oxo-4,5-dihydro-3H-imidazo[4,5-c]quinoline-8-carboxylic acid formation at 1 uM after 30 mins by HPLC/MS/MS analysis relative to control; type: ADME, subcellular; settings: s9, 0.5 h; procedure, shortened: as §1
Serum [6] = experiment: Drug metabolism in rat serum assessed as 2-(3-aminopiperidin-1-yl)-3-(2-chlorobenzyl)-5-methyl-4-oxo-4,5-dihydro-3H-imidazo[4,5-c]quinoline-8-carboxylic acid formation at 1 uM after 30 mins by HPLC/MS/MS analysis relative to control; type: ADME, cell-free; settings: 0.5 h; procedure, shortened: as §1
[7] = Drug metabolism in human liver S9 fraction assessed as 2-(3-aminopiperidin-1-yl)-3-(2-chlorobenzyl)-5-methyl-4-oxo-4,5-dihydro-3H-imidazo[4,5-c]quinoline-8-carboxylic acid formation at 1 uM after 30 mins by HPLC/MS/MS analysis relative to control; type: ADME, subcellular; settings: s9, 0.5 h; procedure, shortened: as §1
Serum [8] = experiment: Drug metabolism in human serum assessed as 2-(3-aminopiperidin-1-yl)-3-(2-chlorobenzyl)-5-methyl-4-oxo-4,5-dihydro-3H-imidazo[4,5-c]quinoline-8-carboxylic acid formation at 1 uM after 30 mins by HPLC/MS/MS analysis relative to control; type: ADME, cell-free; settings: 0.5 h; procedure, shortened: as §1
[9] = Permeability of the compound at pH 5 by PAMPA; type: ADME; settings: read-out: permeability
[10] = Permeability of the compound at pH 7.4 by PAMPA; type: ADME; settings: read-out: permeability
[11] = Drug metabolism in Sprague-Dawley rat liver S9 fraction assessed as 2-(3-aminopiperidin-1-yl)-3-(2-chlorobenzyl)-5-methyl-4-oxo-4,5-dihydro-3H-imidazo[4,5-c]quinoline-7-carboxylic acid formation at 1 uM after 30 mins by HPLC/MS/MS analysis relative to control; type: ADME, subcellular; settings: s9, 0.5 h; procedure, shortened: as §1
Serum [12] = experiment: Drug metabolism in rat serum assessed as 2-(3-aminopiperidin-1-yl)-3-(2-chlorobenzyl)-5-methyl-4-oxo-4,5-dihydro-3H-imidazo[4,5-c]quinoline-7-carboxylic acid formation at 1 uM after 30 mins by HPLC/MS/MS analysis relative to control; type: ADME, cell-free; settings: 0.5 h; procedure, shortened: as §1
[13] = Drug metabolism in human liver S9 fraction assessed as metabolite 3 formation at 1 uM after 30 mins by HPLC/MS/MS analysis relative to control; type: ADME, subcellular; settings: s9, 0.5 h; procedure, shortened: as §1
Serum [14] = experiment: Drug metabolism in human serum assessed as 2-(3-aminopiperidin-1-yl)-3-(2-chlorobenzyl)-5-methyl-4-oxo-4,5-dihydro-3H-imidazo[4,5-c]quinoline-7-carboxylic acid formation at 1 uM after 30 mins by HPLC/MS/MS analysis relative to control; type: ADME, cell-free; settings: 0.5 h; procedure, shortened: as §1
Rattus norvegicus [15] = experiment: Oral bioavailability in rat assessed as 2-(3-aminopiperidin-1-yl)-3-(2-chlorobenzyl)-5-methyl-4-oxo-4,5-dihydro-3H-imidazo[4,5-c]quinoline-7-carboxylic acid level at 10 mg/kg; type: ADME, organism-based; settings: in vivo
[16] = Plasma concentration in rat at 10 mg/kg, po after 6 hrs; type: ADME, organism-based; set-up: dose 10 mg/kg, route oral
Procedure, shortened: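 Rats dosed orally with prodrug; plasma levels of prodrug and carboxylate active metabolite measured over time, limit of quantification 1.0 ng/mL.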

Dipeptidyl peptidase 4 = Dipeptidyl peptidase 4 (Homo sapiens, UniProt P27487); experiment: Inhibition of human DPP4
Sequence of Dipeptidyl peptidase 4 (P27487 whole entry): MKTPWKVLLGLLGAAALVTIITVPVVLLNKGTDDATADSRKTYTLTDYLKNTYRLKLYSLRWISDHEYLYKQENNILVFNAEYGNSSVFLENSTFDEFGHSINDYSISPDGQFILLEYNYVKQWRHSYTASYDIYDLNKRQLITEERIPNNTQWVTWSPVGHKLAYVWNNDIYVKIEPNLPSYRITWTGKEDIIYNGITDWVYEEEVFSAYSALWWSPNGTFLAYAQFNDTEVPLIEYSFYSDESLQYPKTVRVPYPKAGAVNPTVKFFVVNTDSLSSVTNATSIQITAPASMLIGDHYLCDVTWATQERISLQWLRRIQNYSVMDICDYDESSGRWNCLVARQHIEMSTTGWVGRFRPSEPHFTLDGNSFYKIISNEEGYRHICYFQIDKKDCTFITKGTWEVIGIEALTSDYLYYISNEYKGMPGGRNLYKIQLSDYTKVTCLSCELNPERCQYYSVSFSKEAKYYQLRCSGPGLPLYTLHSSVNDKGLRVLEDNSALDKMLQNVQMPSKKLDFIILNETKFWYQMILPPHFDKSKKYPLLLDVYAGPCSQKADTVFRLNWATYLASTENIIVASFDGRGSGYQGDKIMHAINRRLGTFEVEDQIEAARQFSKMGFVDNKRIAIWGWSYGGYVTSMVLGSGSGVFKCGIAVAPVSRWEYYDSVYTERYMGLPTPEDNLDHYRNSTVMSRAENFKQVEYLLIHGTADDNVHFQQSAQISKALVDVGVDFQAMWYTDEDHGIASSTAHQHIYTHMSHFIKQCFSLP

Rattus norvegicus [17] = experiment: Cmax in rat assessed as 2-(3-aminopiperidin-1-yl)-3-(2-chloro-5-fluorobenzyl)-5-methyl-4-oxo-4,5-dihydro-3H-imidazo[4,5-c]quinoline-8-carboxylic acid level at 10 mg/kg, po; type: ADME, organism-based; set-up: dose 10 mg/kg, route oral; settings: in vivo
Rattus norvegicus [18] = experiment: Tmax in rat assessed as 2-(3-aminopiperidin-1-yl)-3-(2-chloro-5-fluorobenzyl)-5-methyl-4-oxo-4,5-dihydro-3H-imidazo[4,5-c]quinoline-8-carboxylic acid level at 10 mg/kg, po; type: ADME, organism-based; set-up: dose 10 mg/kg, route oral; settings: in vivo
Rattus norvegicus [19] = experiment: AUC in rat assessed as 2-(3-aminopiperidin-1-yl)-3-(2-chloro-5-fluorobenzyl)-5-methyl-4-oxo-4,5-dihydro-3H-imidazo[4,5-c]quinoline-8-carboxylic acid level at 10 mg/kg, po; type: ADME, organism-based, Plasma; set-up: dose 10 mg/kg, route oral; settings: in vivo
Rattus norvegicus [20] = experiment: Oral bioavailability in rat assessed as 2-(3-aminopiperidin-1-yl)-3-(2-chloro-5-fluorobenzyl)-5-methyl-4-oxo-4,5-dihydro-3H-imidazo[4,5-c]quinoline-8-carboxylic acid level at 10 mg/kg; type: ADME, organism-based; settings: in vivo
[21] = Solubility of the compound at pH 7.4; type: physicochemical; settings: buffer
[22] = Solubility of the compound at pH 5.5; type: physicochemical; settings: buffer
[23] = Solubility of the compound at pH 2.5; type: physicochemical; settings: buffer

Compound | remaining at 0.5 h, 1 µM [1] [%] | remaining at 0.5 h, 1 µM [2] [%] | remaining at 0.5 h, 1 µM [3] [%] | remaining at 0.5 h, 1 µM [4] [%] | Drug metabolism [5] | Drug metabolism (Serum [6]) | Drug metabolism [7] | Drug metabolism (Serum [8]) | Papp [9] [×10⁻⁶ cm/s] | Papp [10] [×10⁻⁶ cm/s] | also measured
Cl.Cn1c(=O)c2c(nc(N3CCC[C@@H](N)C3)n2Cc2ccccc2Cl)c2cc(C(=O)OCCCN3CCOCC3)ccc21 | 78 | 76 | 48 | 7 | metabolite_detected | metabolite_detected | metabolite_detected | metabolite_detected | < 0.1 | 3.4 | 
Cl.Cn1c(=O)c2c(nc(N3CCC[C@@H](N)C3)n2Cc2ccccc2Cl)c2cc(C(=O)OCOC(=O)C(C)(C)C)ccc21 | < 0.5 | 0.6 | < 0.5 | 73 | metabolite_detected | metabolite_detected | metabolite_detected | metabolite_detected | 6.5 | 6.3 | 
COC(=O)c1ccc2c3nc(N4CCC[C@@H](N)C4)n(Cc4ccccc4Cl)c3c(=O)n(C)c2c1.Cl | 70 | 8.4 | > 99 | 92 |  |  |  |  | 36.2 | 41.4 | Drug metabolism [11]: metabolite_detected; Drug metabolism (Serum [12]): metabolite_detected; Drug metabolism [13]: metabolite_detected; Drug metabolism (Serum [14]): metabolite_detected; F (Rattus norvegicus [15]): 90%; concentration at 6 h [16]: < 1 ng/mL
Cc1oc(=O)oc1COC(=O)c1ccc2c(c1)c1nc(N3CCC[C@@H](N)C3)n(Cc3cc(F)ccc3Cl)c1c(=O)n2C.Cl | 1 | < 0.5 | 3.5 | < 0.5 |  |  |  |  | 11 | 8.4 | IC50 (Dipeptidyl peptidase 4): 4.7 nM; Cmax (Rattus norvegicus [17]): 14.8 ng/mL; Tmax (Rattus norvegicus [18]): 2 h; AUC (Rattus norvegicus [19]): 72.7 ng·h/mL; F (Rattus norvegicus [20]): 11.7%; solubility [21]: < 1 µg/mL; solubility [22]: 2 µg/mL; solubility [23]: 25 µg/mL
CN(C)CCOC(=O)c1ccc2c(c1)c1nc(N3CCC[C@@H](N)C3)n(Cc3ccccc3Cl)c1c(=O)n2C.Cl | > 99 | 97 | > 99 | < 0.5 | metabolite_detected | metabolite_detected | metabolite_detected | metabolite_detected | < 0.1 | 0.6 | 
C[C@@H]1CN(CCOC(=O)c2ccc3c(c2)c2nc(N4CCC[C@@H](N)C4)n(Cc4ccccc4Cl)c2c(=O)n3C)C[C@H](C)O1.Cl | 30 | 92 | 22 | < 0.5 | metabolite_detected | metabolite_detected |  | metabolite_detected | 10.1 | 18 | 
CN(C)CCCOC(=O)c1ccc2c(c1)c1nc(N3CCC[C@@H](N)C3)n(Cc3ccccc3Cl)c1c(=O)n2C.Cl | > 99 | 38 | > 99 | < 0.5 | metabolite_detected | metabolite_detected | metabolite_detected | metabolite_detected | < 0.1 | < 0.1 | 
